Test results reported in ChEMBL document CHEMBL2040545, “Anti-influenza activity of marchantins, macrocyclic bisbibenzyls contained in liverworts” (2011).
Calls of active or inactive are those of the source. The calls are words filed in the database; no cut-off is given here.

What was measured:
[1] = molecular target: Polymerase acidic protein (Influenza A virus (A/Puerto Rico/8/1934(H1N1))) (UniProt P03433); assay: Inhibition of PA endonuclease at 1 uM; format: functional
Summary of the method: (§1)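 Recombinant His-tagged influenza A PA N-terminal endonuclease domain from E. coli, purified on Ni2+-agarose and then Q anion exchange, used at about 0.1 µM (0.35 µg/100 µl). Buffer at pH 7.3, 1 µg M13mp18 single-stranded circular DNA as substrate, compound at 1 or 10 µM. Digestion read by agarose electrophoresis with ethidium bromide staining. No-enzyme control included.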

[2] = molecular target: Polymerase acidic protein (Influenza A virus (A/Puerto Rico/8/1934(H1N1))) (UniProt P03433); assay: Inhibition of PA endonuclease at 10 uM; format: functional; summary of the method: as §1
[3] = molecular target: Polymerase acidic protein (Influenza A virus (A/Puerto Rico/8/1934(H1N1))) (UniProt P03433); assay: Inhibition of Influenza Viral Focus Formation at 50 uM relative to control; format: functional, cell-based; conditions: Canis lupus familiaris, MDCK
Summary of the method: (§2)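 MDCK cells infected with B/Malaysia/2506/2004 at m.o.i. 0.001, adsorbed 30 min at 37 °C, washed. Compound (50, 12.5 or 3.1 µM, DMSO vehicle) added in growth medium, no pre-incubation. Supernatant sampled daily over 3 days at 37°C. Each sample titrated 10-fold on fresh MDCK, ethanol-fixed after 1 day. Foci stained with anti-NP serum and the PAP/DAB method, then counted as FFU/ml.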

[4] = molecular target: Polymerase acidic protein (Influenza A virus (A/Puerto Rico/8/1934(H1N1))) (UniProt P03433); assay: Inhibition of Influenza Viral Focus Formation at 13 uM relative to control; format: functional, cell-based; conditions: Canis lupus familiaris, MDCK; summary of the method: as §2
[5] = (§3) Inhibition of Influenza Replication; format: functional, Canis lupus familiaris, MDCK
Summary of the method: (§4)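 MDCK monolayers (MEM, 10% FBS, 37 °C). Compounds at 6.25–50 µM, DMSO vehicle, premixed 30 min at 37°C with TCID50 of A/Hiroshima/52/2006 (H3N2), A/Solomon/3/2006 (H1N1) or B/Malaysia/2506/2004, then added to PBS-washed cells. Incubated 4 days at 34°C, 5% CO2. Cells fixed in 10% formaldehyde; surviving cells stained with naphthol blue black.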

[6] = as §3; format: functional, Canis lupus familiaris, MDCK; summary of the method: as §4; remark: listed apart in the source
[7] = as §3; format: functional, Canis lupus familiaris, MDCK; summary of the method: as §4; remark: listed apart in the source

Compound | inhibition [1] | inhibition [2] | inhibition [3] [%] | inhibition [4] [%] | Inhibition [5] [µM] | Inhibition [6] [µM] | Inhibition [7] [µM]
CC(C)[C@@H](C)/C=C/[C@@H](C)[C@H]1CCC2=C3C=CC4=CCCC[C@]4(C)[C@H]3CC[C@@]21C | inactive | inactive |  |  |  |  | 
COc1cc2c(cc1O)-c1ccc(O)cc1CCc1cc(O)c(O)c(c1)Oc1ccc(cc1)CC2 | inactive | Active | 5.11 | -4.66 |  |  | 
Oc1ccc2c(c1)CCc1ccc(O)c(c1)Oc1ccc(cc1)CCc1cccc(c1)O2 | inactive | inactive |  |  |  |  | 
COc1ccc2ccc(=O)oc2c1CC=C(C)C | inactive | inactive |  |  |  |  | 
COc1cc(O)cc(C(=O)c2cc(C)cc(OC)c2OC)c1CO | inactive | inactive |  |  |  |  | 
COc1cc(/C=C/c2ccccc2)oc(=O)c1 | inactive | inactive |  |  |  |  | 
COC(=O)c1[nH]c(C(=O)OC)c(-c2c[nH]c3ccc(O)cc23)c1-c1c[nH]c2ccc(O)cc12 | inactive | inactive |  |  |  |  | 
COc1c2occc2cc2ccc(=O)oc12 | inactive | inactive |  |  |  |  | 
C/C=C(\C)C(=O)CC1C2=CC(=O)[C@](C)(OC(C)=O)C(=O)C2=COC12OC(C)CCC2O (stereo partly specified) | inactive | inactive |  |  |  |  | 
CC(C)=CCOc1c2ccoc2cc2oc(=O)ccc12 | inactive | inactive |  |  |  |  | 
Oc1cc2cc(c1O)Oc1ccc(cc1)CCc1ccc(O)c(O)c1Oc1cccc(c1)CC2 | inactive | Active |  |  |  |  | 
C[C@H]1OC(=O)C=C[C@@H]1O | inactive | inactive |  |  |  |  | 
CC1(C)OC1COc1c2occc2cc2ccc(=O)oc12 (stereo unspecified) | inactive | inactive |  |  |  |  | 
CC(C)=CCOc1c2occc2cc2ccc(=O)oc12 | inactive | inactive |  |  |  |  | 
C=CCc1ccc(O)c(-c2ccc(O)c(CC=C)c2)c1 | inactive | inactive |  |  |  |  | 
COC1=CC(=O)O[C@@H](/C=C/c2ccccc2)C1 | inactive | inactive |  |  |  |  | 
COC1=CC(=O)O[C@@H](/C=C/c2ccc3c(c2)OCO3)C1 | inactive | inactive |  |  |  |  | 

Compound | inhibition [1] | inhibition [2] | inhibition [3] [%] | inhibition [4] [%] | Inhibition [5] [µM] | Inhibition [6] [µM] | Inhibition [7] [µM]
COc1cccc2c(-c3ccc(O)c4c(OC)cccc34)ccc(O)c12 | inactive | inactive |  |  |  |  | 
COc1ccc2c(c1)CCc1ccc(cc1)Oc1cc(ccc1O)CCc1ccc-2c(O)c1 | inactive | inactive | 5.56 | -3.59 |  |  | 
Oc1ccc2cc1Oc1ccc(cc1)CCc1cccc(c1)Oc1c(O)cccc1CC2 | inactive | inactive |  |  |  |  | 
COc1ccc(/C=C/c2cc(OC)cc(=O)o2)cc1 | inactive | inactive |  |  |  |  | 
Oc1cccc(CCc2ccc(Oc3cc(CCc4cccc(O)c4)cc(O)c3O)cc2)c1 [PERROTETTIN F] | inactive | Active |  |  | 50 |  | 
COC1Cc2cccc(c2)Oc2c(O)cccc2CCc2ccc(cc2)Oc2cc1cc(O)c2O (stereo unspecified) [MARCHANTIN E] | inactive | Active | 4.44 | 2.96 | 25 | 50 | 50
Oc1cc2cc(c1O)Oc1ccc(cc1)CCc1cccc(O)c1Oc1cccc(c1)CC2 [MARCHANTIN A] | inactive | Active | 10.2 | 2.33 | 50 |  | 
C=CCc1ccc(O)c(-c2cc(CC=C)ccc2O)c1 | inactive | inactive |  |  |  |  | 
COC1=CC(=O)O[C@@H](CCc2ccccc2)C1 | inactive | inactive |  |  |  |  | 
COC(=O)c1[nH]c(C(=O)OC)c(-c2c[nH]c3ccc(O)cc23)c1-c1c[nH]c2ccccc12 | inactive | inactive |  |  |  |  | 
COc1c2ccoc2cc2oc(=O)ccc12 | inactive | inactive |  |  |  |  | 
COc1c2ccoc2c(OC)c2oc(=O)ccc12 | inactive | inactive |  |  |  |  | 
COc1cccc2c1Oc1cccc(c1)CCc1cc(OC)c(OC)c(c1)Oc1ccc(cc1)CC2 | inactive | inactive | 5.78 | -2.75 |  |  | 
COc1cc(C)cc(C(=O)c2cc(O)cc(OC)c2CO)c1O | inactive | inactive |  |  |  |  | 
COc1c2ccoc2c(OCC=C(C)C)c2oc(=O)ccc12 | inactive | inactive |  |  |  |  | 
Oc1ccc2cc1Oc1ccc(cc1)CCc1cccc(O)c1Oc1cccc(c1)CC2 | inactive | inactive |  |  |  |  | 
